MT stabilize HCS: microtubule stabilizers in HeLa cells. HeLa tubulin immunostaining HCS, 24 h; share of cells brighter than vehicle mean+2SD. % tubulin-high responders, % at 10 µM. hit rate 0.83% among 200,000. AID 2205;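 active = plate Z-score above 3 for both tubulin-high and condensed-nucleus cell shares, with cell loss under 80%, at 10 µM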;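 note: anti alpha tubulin signal scored within the nucleus-defined area of each cell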
STAT3 inh: reduces IL-6 driven STAT3 reporter signal; inhibition, % at 5.5 µM; hit rate 0.89% among 190,000; AID 862; U3A cells, IL-6 STAT3-luciferase reporter, luminescence; host cell line lacks STAT1;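 active = inhibition above the mean inhibition across all screened compounds plus 3 SD, cut at about 44% in these data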
STAT1 inh: reduces IFN-gamma driven STAT1 reporter signal. AID 920. hit rate 0.35% among 200,000. inhibition, % at 5.5 µM. NIH 3T3 STAT1-luciferase reporter, luminescence;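 active = inhibition above a set limit, the mean inhibition across all tested compounds plus 3 SD, cut at about 34% in these data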
b-catenin transl: modulators of beta-catenin nuclear translocation; hit rate 0.3% among 190,000; AID 1665; HeLa beta-catenin nuclear translocation, immunofluorescence imaging; nuclear translocation activity, % at 5 µM;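 active = nuclear translocation activity above 50% at 5 µM, with a well cell count of 50 or more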;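 note: per-cell ratio of nuclear to cytoplasmic median beta-catenin stain intensity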
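System: Human HeLa cells, endogenous beta-catenin | Compound dosing: 5 µM primary, 0.02–20 µM confirmation | Timing: 24 h compound exposure at 37°C, 5% CO2 | Measured by: Fluorescence imaging of beta-catenin antibody stain plus DAPI | Read-out basis: % activation of per-cell nuclear versus cytoplasmic median beta-catenin signal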
STAT3 activator: activators of IL-6 induced STAT3 signaling | AID 871 | activation (% of control), % at 5.6 µM | U3A cells, IL-6 STAT3-luciferase reporter, luminescence; 100% = signal with IL-6 EC80 alone | hit rate 0.91% among 190,000;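 active = activation above the screen-wide mean of compound activation plus 3 SD, cut at about 130% in these data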
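Material: STAT3-luciferase reporter U3A cells. Controls: IL-6-treated wells, 100% activation. Read-out: % activation versus median of IL-6-stimulated wells. Probe or stimulus: IL-6 stimulus at 33 ng/mL final. Timing: compound 1 h, then IL-6 6 h at 37 °C. Signal: reporter luminescence signal.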
Hits are given with their value; . = inactive; / = not tested or not shown. An excerpt weighted towards active compounds, which were near 2.4% of everything screened.

SMILES	MT stabilize HCS	STAT3 inh	STAT1 inh	b-catenin transl	STAT3 activator
CCOc1ccc(-n2c(SCC(N)=O)nc3c([nH]c4ccccc43)c2=O)cc1	.	.	.	/	134
Cc1ccc(-c2nc3cc(Cl)ccc3o2)cc1	.	.	.	.	135
Cc1cc(C)nc(/N=C(\N)N(Cc2ccccc2)Cc2ccccc2)n1	.	.	.	.	.
CC(C)N(C(=O)CSc1nnc(Cc2csc(Nc3ccccc3)n2)o1)C(C)C	.	.	.	.	.
CN1c2ccccc2C(C)(C)[C@]12C=Cc1cc(O)ccc1O2	31	.	.	.	.
O=C(NCCc1c[nH]c2ccccc12)c1cnc2sccn2c1=O	.	.	.	/	135
CC1(OC(=O)C2CCCC2)C(=O)C=C2C=C(c3ccsc3)N(CCCCO)C=C2C1=O (stereo unspecified)	/	/	/	.	/
C/C(CC(=O)Nc1ccccn1)=N\NC(=O)C(=O)Nc1cccc(C)c1	.	.	.	/	.
CCOC(=O)C(C)S(=O)(=O)c1ccc(C(F)(F)F)cn1 (stereo unspecified)	.	.	.	.	.
Cc1ccc(N2C(=O)c3cccc4c([N+](=O)[O-])ccc(c34)C2=O)c2cccnc12	/	/	/	52	/
Cc1ccc(-n2ncc3c(=O)n(-c4ccc(C)c(C)c4)c(C)nc32)cc1	.	.	.	.	.
CN1/C(=C/C(=O)c2cccs2)Sc2ccccc21	.	.	.	/	162.9
CCOC(=O)/C(C#N)=C/c1cc2ccccc2nc1Cl	.	.	.	/	.
COc1ccc(NC(=S)Nc2ccc(S(=O)(=O)N3CCOCC3)cc2)c(OC)c1	.	.	.	.	.
COc1ccc(-c2csc(N3C(=O)CNC3=S)n2)cc1	.	.	.	.	.
CC1CC(=O)c2c(cc3c(-c4c(O)cc(O)c5c(O)c6c(cc45)OC(C)CC6=O)c(O)cc(O)c3c2O)O1 (stereo unspecified)	32.0	/	.	.	/
Cc1cccc(C)c1OCCNC(=O)C(=O)NCc1ccco1	.	.	.	59	.
CCO[C@@H]1OC(C(=O)NCc2nc3ccccc3[nH]2)=C[C@H](C2CC2)[C@H]1CCCO	28	/	.	.	/
Cc1[nH][nH]c(=O)c1C(c1c(C)[nH][nH]c1=O)c1cn(Cc2ccccc2Cl)c2ccccc12	25	.	.	.	.
COc1ccc(C2SCC(=O)N2c2nnc(C34CC5CC(CC(C5)C3)C4)s2)cc1 (stereo unspecified)	.	.	.	.	.
NC1=NC(=O)C(CC(=O)Nc2ccc3c(c2)OCO3)S1 (stereo unspecified)	.	.	.	.	.
O=Cc1cc2ccccc2nc1SCc1ccc(Cl)c(Cl)c1	17.8	.	.	.	.
Cc1noc(C)c1COc1ccc(CC(=O)NCc2ccccc2)cc1	20	.	.	.	.
CC(C)CN1CCC(CN(C)Cc2nc(-c3cnccn3)no2)CC1	.	.	.	.	.
O=C(Nc1ccc(Cl)cn1)c1cccc(F)c1	39	.	.	100	.
SMILES	MT stabilize HCS	STAT3 inh	STAT1 inh	b-catenin transl	STAT3 activator
O=C(CNc1n[nH]c(=O)[nH]c1=O)N/N=C/C1CC=CCC1 (stereo unspecified)	/	/	/	.	/
COc1ccc(-c2noc(CCCC(=O)N3CCOCC3)n2)cc1	.	.	.	.	.
CCCCCCCCCCCC(=O)NC1CCS(=O)(=O)C1 (stereo unspecified)	.	.	.	.	.
Cc1nn2cc(-c3ccc(-c4ccccc4)cc3)nc2s1	.	.	.	.	.
COc1ccc(Cn2c(C3CC3)nc3ccc(NC(=O)c4ccco4)cc3c2=O)cc1	13	.	.	.	.
COc1ccc(N2CCN(c3ncnc4c3[nH]c3ccccc34)CC2)cc1	.	77	41	.	.
CCCCNc1ncnc2c1cnn2-c1ccc(Cl)cc1	18	.	.	.	.
CN=C(c1ccco1)n1c(=S)nc(-c2ccco2)n(C)c1=S	.	.	.	.	135
Cc1ccc(-c2nn3cnnc3c3ccccc23)cc1	.	.	.	.	.
COc1ccc(-c2[nH]ncc2N=Nc2ccccc2)cc1	19	.	.	89	.
Cc1nn(C(=O)c2cc3sccc3[nH]2)c(C)c1C	.	.	.	.	143
O=C1CC(c2ccccc2)CC2=C1CN(C1CCCCC1)CN2 (stereo unspecified)	51	.	.	.	.
CCN(CC)c1ccc2cc(C(C)=O)c(=O)oc2c1	.	.	.	.	.
Clc1ccc(-c2csc(-c3cccnc3)n2)s1	/	/	/	.	/
O=C(N/N=C/c1cc(Br)cs1)c1ccc2c(c1)OCCO2	/	/	/	.	/
Cc1ccc(Nc2c(N)c(=O)oc3ccccc23)cc1	30	.	.	.	.
O=C(Nc1ccc(N2CCCC2=O)cc1)c1cccc(F)c1	.	.	.	/	.
O=C1C(=O)c2ccccc2C(O)=C1c1ccccc1F	/	/	/	.	/
CCC(=Nc1ccccc1OC)C1=C(O)CC(c2ccccc2)CC1=O (stereo unspecified)	15	.	.	.	.
Cc1ccc(NC(=O)/C=C/c2ccc(Cl)cc2)nc1	20.6	.	.	.	139.9
Cc1nn(-c2ccccc2)c(N)c1N=Nc1ccccc1	.	.	.	.	.
CCC(CC)C(=O)c1c[nH]c(C(=O)N2CCN(c3ccc(OC)cc3)CC2)c1	.	.	.	.	.
CCOc1ccccc1NC(=O)c1ccccc1-c1nc(-c2ccccc2)no1	32	.	.	.	.
O=C(Nc1ccc(Cl)cc1)Nc1cccc(C(=O)O)c1	.	99.3	87.6	.	.
COn1c(-n2nc(C)cc2C)nc2ccccc2c1=O	.	.	.	.	.
SMILES	MT stabilize HCS	STAT3 inh	STAT1 inh	b-catenin transl	STAT3 activator
COc1ccc(N/C=C/C(=O)c2ccc3c(c2)OCO3)cc1OC	.	.	.	.	.
N#Cc1cccnc1N1CCN(C(=O)COCC(=O)O)CC1	/	/	/	.	/
COc1ccc(C(=O)NNC(=O)c2ccc(C)cc2)cc1S(=O)(=O)N1CCCC1	.	.	.	.	.
COc1cc(SC)ccc1C(=O)N1CCN(c2ccccc2OC)CC1	23	.	.	50	.
O=C(Nc1ccncc1)C1CCN(S(=O)(=O)c2cccs2)CC1	.	.	.	.	.
CNC(=O)CSc1cn(CC(=O)N(C(C)C)C(C)C)c2ccccc12	/	.	.	.	.
Cc1ccc(C(=O)NCC(=O)O)o1	.	.	.	.	.
COc1ccc(N=CC2=C(O)CC(c3ccccc3)CC2=O)c(OC)c1 (stereo unspecified)	27	.	.	/	.
Cc1ccc(N/C(N)=N/c2nc(CSc3nnc(C)s3)cc(=O)[nH]2)c(C)c1	12	.	.	.	135
C=CCn1c(C)cc(C2=NNC(=Nc3ccc(C)cc3)SC2)c1C	.	.	.	.	.
CSc1nsc(N/N=C/c2ccc3c(c2)OCO3)c1C#N	.	.	.	.	.
COc1ccc(C(=O)NCC(=O)OCC(=O)NCCC2=CCCCC2)cc1	.	.	.	.	.
O=C(NC(=S)Nc1ccccc1O)c1ccccc1Cl	.	.	.	.	.

Source: PubChem (several laboratories)
